# Assay results from ChEMBL document CHEMBL1212834, “Pyrido[2,3-b]pyrazines, discovery of TRPV1 antagonists with reduced potential for the formation of reactive metabolites” (Bioorg Med Chem Lett, 2010).
# Columns and labels:
# [1] = Cmax in rat at 1 mg/kg, po; assay type: ADME, organism-based; design: dose 1 mg/kg, route oral; settings: in vivo
# Outline: (§1)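 Oral PK at the dose in the line, given as a suspension in 0.5% methocel. […] Reported as mean ± error.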
# [2] = Apparent permeability across MDCK cell membrane; assay type: ADME, cell-based, Canis lupus familiaris; settings: dog
# Outline: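 Permeability across MDCK cell monolayers, reported as Papp. Efflux ratio calculated as (B→A)/(A→B).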
# [3] = Oral bioavailability in dog at 1 mg/kg; assay type: ADME, organism-based, Canis lupus familiaris; settings: in vivo
# Outline: (§2)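 Oral bioavailability from a 1 mg/kg po dose (suspension in 0.5% methocel), compared against a 1 mg/kg iv dose (solution in 3:1 PEG300:water).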
# [4] = Half life in dog at 1 mg/kg, iv; assay type: ADME, organism-based, Canis lupus familiaris; design: dose 1 mg/kg, route intravenous; settings: in vivo
# Outline: (§3)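 IV PK at 1 mg/kg, given as a solution in 3:1 PEG300:water. Plasma half-life, clearance and volume of distribution derived.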
# [5] = Half life in rat at 1 mg/kg, iv; assay type: ADME, organism-based; design: dose 1 mg/kg, route intravenous; settings: in vivo; outline: as §3
# [6] = Oral bioavailability in rat at 1 mg/kg; assay type: ADME, organism-based; settings: in vivo; outline: as §2
# Rattus norvegicus [7] = experiment: Antiinflammatory activity in Sprague-Dawley rat assessed as inhibition of carrageenan-induced thermal hyperalgesia at 1 mg/kg, po administered 3.5 hrs after carrageenan challenge measured after 5 hrs; assay type: functional
# Outline: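 Rat carrageenan-induced thermal hyperalgesia. Dosed orally as a suspension in 0.5% methocel; % inhibition reported at each dose.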
# Canis familiaris = organism: Canis familiaris; experiment: Cardiotoxicity in dog assessed as effect on heart rate at plasma concentration of up to 24 uM; assay type: toxicity, organism-based, Canis lupus familiaris
# Plasma = experiment: Covalent protein binding in rat assessed per mg of protein at 8.1 mg/kg, po after 2 to 24 hrs; settings: in vivo
# Rattus norvegicus [8] = experiment: Antiinflammatory activity in rat assessed as inhibition of complete Freund's adjuvant-induced hind paw edema at 10 mg/kg, po administered 1 day after complete Freund's adjuvant challenge QD for 3 consecutive days measured at 24 hrs post dose on day 3; assay type: functional
# Outline: (§4)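 CFA 200 µL injected intraplantar into the left hind paw. From the next day, 1, 3 or 10 mg/kg po once daily for 3 days as a suspension in 0.5% methocel.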
# [9] = Cmax in rhesus monkey at 1 mg/kg, po; assay type: ADME, organism-based, Macaca mulatta; design: dose 1 mg/kg, route oral; settings: in vivo; outline: as §1
# [10] = molecular target: Transient receptor potential cation channel subfamily V member 1 (Homo sapiens, UniProt Q8NER1); experiment: Antagonist activity at human TRPV1 assessed as inhibition of capsaicin-induced receptor activation by FLIPR assay; assay type: functional
# Sequence of Transient receptor potential cation channel subfamily V member 1 (Q8NER1 whole entry): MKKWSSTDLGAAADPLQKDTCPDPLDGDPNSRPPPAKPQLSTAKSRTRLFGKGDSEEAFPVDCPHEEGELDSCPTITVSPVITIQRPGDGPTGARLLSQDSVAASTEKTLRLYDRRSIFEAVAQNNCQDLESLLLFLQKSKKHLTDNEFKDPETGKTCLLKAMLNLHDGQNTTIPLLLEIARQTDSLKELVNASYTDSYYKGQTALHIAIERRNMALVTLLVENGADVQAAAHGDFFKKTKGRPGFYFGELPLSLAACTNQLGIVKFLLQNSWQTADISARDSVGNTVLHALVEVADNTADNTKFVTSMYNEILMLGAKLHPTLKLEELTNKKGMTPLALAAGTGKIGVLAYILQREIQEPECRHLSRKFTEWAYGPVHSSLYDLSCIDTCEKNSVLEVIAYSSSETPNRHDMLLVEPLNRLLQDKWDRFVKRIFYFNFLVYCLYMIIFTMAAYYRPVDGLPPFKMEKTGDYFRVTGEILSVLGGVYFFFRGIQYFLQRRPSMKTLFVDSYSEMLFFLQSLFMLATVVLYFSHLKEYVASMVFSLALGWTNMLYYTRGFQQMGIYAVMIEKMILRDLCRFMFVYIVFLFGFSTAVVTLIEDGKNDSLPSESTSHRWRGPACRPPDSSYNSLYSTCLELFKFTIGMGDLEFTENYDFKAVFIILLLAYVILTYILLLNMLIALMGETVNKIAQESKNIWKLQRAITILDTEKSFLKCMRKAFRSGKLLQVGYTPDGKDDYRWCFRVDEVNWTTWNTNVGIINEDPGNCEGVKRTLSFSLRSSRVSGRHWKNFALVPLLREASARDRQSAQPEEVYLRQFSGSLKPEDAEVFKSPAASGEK
# Outline: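 Human TRPV1 activated by capsaicin; inhibition read by FLIPR. IC50 is the mean of ≥3 experiments.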
# [11] = AUC (0 to 24 hrs) in rat at 100 mg/kg, po; assay type: ADME, organism-based; design: time < 24 hr, dose 100 mg/kg, route oral; settings: plasma; outline: as §1
# [12] = AUC (0 to 24 hrs) in rhesus monkey at 1 mg/kg, po; assay type: ADME, organism-based, Macaca mulatta; design: time < 24 hr, dose 1 mg/kg, route oral; settings: plasma; outline: as §1
# [13] = Plasma concentration in rat complete Freund's adjuvant-induced inflammation model at 1 mg/kg, po QD for 3 consecutive days measured at 2 hrs post dose on day 1; assay type: ADME, organism-based; design: dose 1 mg/kg, route oral
# Outline: (§5)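 CFA (200 µL) injected intraplantar into left hind paw; next day rats dosed orally once daily for three consecutive days (1, 3 or 10 mg/kg, suspension in 0.5% methocel). Separate cohort: plasma sampled each day 2 h after dosing.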
# [14] = Cmax in dog at 1 mg/kg, po; assay type: ADME, organism-based, Canis lupus familiaris; design: dose 1 mg/kg, route oral; settings: in vivo; outline: as §1
# [15] = AUC (0 to 24 hrs) in dog at 1 mg/kg, po; assay type: ADME, organism-based, Canis lupus familiaris; design: time < 24 hr, dose 1 mg/kg, route oral; settings: plasma; outline: as §1
# [16] = Cmax in dog at 10 mg/kg, po; assay type: ADME, organism-based, Canis lupus familiaris; design: dose 10 mg/kg, route oral; settings: in vivo; outline: as §1
# Rattus norvegicus [17] = experiment: Antihyperalgesic activity in rat assessed as inhibition of complete Freund's adjuvant-induced mechanical hyperalgesia measured as differential weight bearing at 1 mg/kg, po administered 1 day after complete Freund's adjuvant challenge QD for 3 consecutive days measured at 2 hrs post dose on day 1
# [18] = Plasma concentration in rat complete Freund's adjuvant-induced inflammation model at 10 mg/kg, po at 2 hrs on third day; assay type: ADME, organism-based; design: dose 10 mg/kg, route oral; outline: as §5
# Rattus norvegicus [19] = experiment: Plasma concentration in Sprague-Dawley rat carrageenan-induced thermal hyperalgesia model at 3 mg/kg, po; assay type: ADME, organism-based; design: dose 3 mg/kg, route oral; settings: in vivo
# Outline: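 Rats given compound orally as a suspension in 0.5% methocel in the carrageenan-induced thermal hyperalgesia model. Plasma sampled immediately after the CITH experiment.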
# [20] = molecular target: T1, Amine oxidase [flavin-containing] A (Homo sapiens, UniProt P21397); experiment: Inhibition of MAOA
# T1 sequence (P21397 whole entry): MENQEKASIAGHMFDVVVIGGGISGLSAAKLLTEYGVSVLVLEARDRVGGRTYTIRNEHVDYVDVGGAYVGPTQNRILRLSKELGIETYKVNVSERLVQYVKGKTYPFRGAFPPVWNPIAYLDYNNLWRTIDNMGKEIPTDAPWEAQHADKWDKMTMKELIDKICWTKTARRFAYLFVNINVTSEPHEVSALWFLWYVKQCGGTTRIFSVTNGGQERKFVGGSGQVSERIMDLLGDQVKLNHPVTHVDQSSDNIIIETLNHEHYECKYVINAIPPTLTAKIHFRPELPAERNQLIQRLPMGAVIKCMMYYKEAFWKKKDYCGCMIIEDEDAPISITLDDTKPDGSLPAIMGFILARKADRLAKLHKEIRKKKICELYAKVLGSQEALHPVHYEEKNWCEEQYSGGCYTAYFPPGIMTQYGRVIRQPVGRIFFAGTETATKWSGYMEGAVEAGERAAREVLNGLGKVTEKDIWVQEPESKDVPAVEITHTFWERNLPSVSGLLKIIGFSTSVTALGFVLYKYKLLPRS
# Outline: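 Off-target panel of more than 160 receptors, ion channels, transporters and kinases, which included MAO.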
# [21] = Cmax in rat brain of complete Freund's adjuvant-induced inflammation model at 10 mg/kg, po; assay type: ADME, organism-based; design: dose 10 mg/kg, route oral
# Rattus norvegicus [22] = experiment: Antiinflammatory activity in rat assessed as inhibition of complete Freund's adjuvant-induced hind paw edema at 3 mg/kg, po administered 1 day after complete Freund's adjuvant challenge QD for 3 consecutive days measured at 2 hrs post dose on day 1; assay type: functional; outline: as §4
# Rattus norvegicus [23] = experiment: Plasma concentration in Sprague-Dawley rat carrageenan-induced thermal hyperalgesia model at 1 mg/kg, po; assay type: ADME, organism-based; design: dose 1 mg/kg, route oral; settings: in vivo
# Outline: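 Plasma sampled immediately after the carrageenan thermal hyperalgesia experiment, following oral dosing as a suspension in 0.5% methocel.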
# [24] = Oral bioavailability in rhesus monkey at 1 mg/kg; assay type: ADME, organism-based, Macaca mulatta; settings: in vivo; outline: as §2
# Liver microsomes = experiment: Metabolic stability in human liver microsomes assessed per mg of protein after 1 hr
# [25] = Ratio of drug level in brain to plasma in rat at 10 mg/kg, po; assay type: ADME, organism-based; design: dose 10 mg/kg, route oral; settings: read-out: BPR
# [26] = Metabolic stability in rat liver microsomes assessed as compound remaining after 10 min; assay type: ADME, Microsome; settings: read-out: Stability
# [27] = Volume of distribution in dog at 1 mg/kg, iv; assay type: ADME, organism-based, Canis lupus familiaris; design: dose 1 mg/kg, route intravenous; settings: in vivo
# Outline: (§6)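 Intravenous dose of 1 mg/kg given as a solution in 3:1 PEG300:water to rat, dog or rhesus monkey. Plasma PK parameters (T1/2, clearance, Vd) derived.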
# [28] = Volume of distribution in rhesus monkey at 1 mg/kg, iv; assay type: ADME, organism-based, Macaca mulatta; design: dose 1 mg/kg, route intravenous; settings: in vivo; outline: as §6
# Rattus norvegicus [29] = experiment: Antiinflammatory activity in rat assessed as inhibition of complete Freund's adjuvant-induced hind paw edema at 3 mg/kg, po administered 1 day after complete Freund's adjuvant challenge QD for 3 consecutive days measured at 24 hrs post dose on day 3; assay type: functional; outline: as §4
smiles,measurement,setting,value
NC(=O)c1cnc(-c2cnc3c(Nc4ccc(C(F)(F)F)cn4)ccnc3n2)c(C(F)(F)F)c1,Cmax,[1],300 nM
same,Papp,[2],34 ×10⁻⁶ cm/s
same,bioavailability,[3],57%
same,half-life,[4],1.5 h
same,half-life,[5],2.3 h
same,bioavailability,[6],103%
same,inhibition in vivo at 1 mg/kg,Rattus norvegicus [7],49%
same,Activity,Canis familiaris,Non-toxic
same,covalent protein binding,Plasma,< 10 pmol/mg
same,inhibition in vivo at 10 mg/kg,Rattus norvegicus [8],70%
same,Cmax,[9],700 nM
same,IC50,[10],0.8 nM
same,AUC(0-t) at 24 h,[11],268 µM·h
same,AUC(0-t) at 24 h,[12],4.9 µM·h
same,concentration at 2 h,[13],270 nM
same,Cmax,[14],500 nM
same,AUC(0-t) at 24 h,[15],2.7 µM·h
same,Cmax,[16],5200 nM
same,inhibition in vivo at 1 mg/kg,Rattus norvegicus [17],39%
same,concentration at 2 h,[18],4240 nM
same,concentration,Rattus norvegicus [19],1090 nM
same,IC50,[20],2400 nM
same,Cmax,[21],300 nM
same,inhibition in vivo at 3 mg/kg,Rattus norvegicus [22],65%
same,concentration,Rattus norvegicus [23],240 nM
same,bioavailability,[24],38%
same,Stability,Liver microsomes,8 pmol
same,Kp,[25],0.1
same,remaining at 10 min,[26],100%
same,Vd,[27],1.3 L/kg
same,Vd,[28],1 L/kg
same,inhibition in vivo at 3 mg/kg,Rattus norvegicus [29],64%
